In ChEMBL document CHEMBL1129563, “Opioid antagonist activity of naltrexone-derived bivalent ligands: importance of a properly oriented molecular scaffold to guide "address" recognition at kappa opioid receptors” (J Med Chem, 1996):

Experiments:
[1] = Ratio of antagonistic activity treated/control in Mice; antinociceptive effect of morphine opioid agonist in Mice; format: functional
Outline: (§1)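 Tail-flick test in Swiss Webster mice. The antagonist was given sc at 6.2 μmol/kg, timed so its 30 min peak fell at the centre of the observation period. Morphine and U-50488 were given sc (μmol/kg) and DPDPE icv (nmol/mouse). Agonist ED50 was found in control and treated mice and expressed as the treated/control ED50 ratio.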

[2] = target: T1, Opioid receptors; mu & delta (Homo sapiens) (UniProt P41143+P35372); assay: Selectivity ratio between delta and mu opioid receptor from guinea pig brain membrane
Outline: (§2)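 Competition binding against radioligands in guinea pig brain membranes. μ sites used [3H]DAMGO. κ sites used [3H]EK with 1 μM DAMGO, and δ sites used [3H]DADLE with 1 μM DAMGO. Ki is the geometric mean of three replicates. Selectivity is given as δ/μ and κ/μ Ki ratios.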

[3] = target: Kappa-type opioid receptor (Cavia porcellus) (UniProt P41144); assay: Ke value was obtained from IC50 ratio value when compared with kappa opioid agonist in Guinea pig Ileum using EK as radioligand; format: functional, tissue-based
Outline: (§3)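 Antagonism was tested on electrically stimulated guinea pig ileum (morphine, EK, DAMGO, U-50488) and mouse vas deferens (DADLE, DPDPE). Antagonist (usually 100 nM, some at 20 nM) was incubated 15 min before agonist. IC50 ratio is agonist IC50 with antagonist over control IC50 in the same preparation. Ke = [antagonist]/(IC50 ratio − 1). Three or more replicates were run. Selectivity is given as Ke ratios.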

[4] = target: Delta-type opioid receptor (Mus musculus) (UniProt P32300); assay: Ke value was obtained from IC50 ratio value when compared with delta opioid agonist in MVD preparations using DADLE as radioligand; format: functional; outline: as §3
[5] = target: Delta-type opioid receptor (Homo sapiens) (UniProt P41143); assay: Selectivity ratio between Ke value to that of DAMGO (using DPDPE as agonist; delta agonist/DAMGO); format: functional
Outline: (§4)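 Ke values came from IC50 ratios (n ≥ 3) in GPI and MVD, with antagonist preincubated 15 min. Ke = [antagonist]/(IC50 ratio − 1). The reported ratio is Ke against a κ agonist (EK, U-50488) or δ agonist (DADLE, DPDPE) divided by Ke against DAMGO.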

[6] = target: Delta-type opioid receptor (Homo sapiens) (UniProt P41143); assay: Selectivity ratio between Ke value to that of DAMGO (using DADLE as agonist; delta agonist/DAMGO); format: functional; outline: as §4
[7] = target: Kappa-type opioid receptor (Homo sapiens) (UniProt P41145); assay: Selectivity ratio between Ke value to that of DAMGO (using EK as agonist; k agonist/DAMGO); format: functional; outline: as §4
[8] = system: Delta-type opioid receptor; assay: Delta opioid activity on Mouse vas deference using DADLE as standard; outline: as §3
[9] = target: Mu-type opioid receptor (Cavia porcellus) (UniProt P97266); assay: Ke value was obtained from IC50 ratio value when compared with Opioid receptor mu 1 agonist in Guinea pig Ileum using DAMGO as radioligand; format: functional, tissue-based; outline: as §3
[10] = target: Kappa-type opioid receptor (Homo sapiens) (UniProt P41145); assay: Selectivity ratio between Ke value to that of DAMGO (using U-50488 as agonist; k agonist/DAMGO); format: functional; outline: as §4
[11] = system: Mus musculus; assay: Antagonistic activity after subcutaneous administration (6.2 umol/kg) with a peak time of 30 mins in mice (using U-50488 as agonist, kappa selective); format: functional; details: sc, 0.5 h; outline: as §1
[12] = target: T2, Opioid receptors; mu & kappa (Homo sapiens) (UniProt P41145+P35372); assay: Selectivity ratio between kappa to that of mu opioid receptor; format: protein assay; outline: as §3
[13] = target: T1, Opioid receptors; mu & delta (Homo sapiens); assay: Selectivity ratio between delta to that of mu opioid receptor; format: protein assay; outline: as §3
[14] = Kappa opioid activity was evaluated on electrically stimulated guinea pig ileum by using ethylketazocine (EK) as standard.; format: tissue-based; outline: as §3
[15] = Mu opioid activity was evaluated on electrically stimulated guinea pig ileum by using morphine(M) as standard.; format: tissue-based; outline: as §3
[16] = target: T3, Kappa-type opioid receptor (Cavia porcellus, UniProt P41144); assay: Binding affinity against Kappa Opioid receptor in Guinea pig brain membranes; format: cell membranes, Membrane; outline: as §2
[17] = Ratio of antagonistic activity of treated/control; antinociceptive effect of DPDPE opioid agonist in Mice; format: functional; outline: as §1
[18] = Ratio of antagonistic activity of treated/control; antinociceptive effect of U-50488 opioid agonist in Mice; format: functional; outline: as §1
[19] = target: T2, Opioid receptors; mu & kappa (Homo sapiens); assay: Selectivity ratio between kappa and mu opioid receptor from guinea pig brain membrane; outline: as §2
[20] = system: Mus musculus; assay: Antagonistic activity after […] with a peak time of 30 mins in mice (using DPDPE as agonist, delta selective); format: functional; outline: as §1
[21] = system: Mus musculus; assay: Antagonistic activity after subcutaneous administration (6.2 umol/kg) with a peak time of 30 mins in mice (using morphine as agonist, mu selective); format: functional; details: sc, 0.5 h; outline: as §1
[22] = target: Delta-type opioid receptor (Homo sapiens) (UniProt P41143); assay: Ke value was obtained from IC50 ratio value when compared with delta opioid agonist in […] using DPDPE as radioligand; format: functional, tissue-based; details: target entry is the homologue from another species
[23] = target: Kappa-type opioid receptor (Cavia porcellus) (UniProt P41144); assay: Ke value was obtained from IC50 ratio value when compared with Opioid receptor kappa 1 agonist in Guinea pig Ileum using U-50488 as radioligand; format: functional, tissue-based; outline: as §3
[24] = target: T4, Mu-type opioid receptor (Cavia porcellus, UniProt P97266); assay: Binding affinity against Opioid receptor mu 1 in Guinea pig brain membranes; format: cell membranes, Membrane; outline: as §2
[25] = target: Mu-type opioid receptor (Cavia porcellus) (UniProt P97266); assay: Ke value is obtained from IC50 ratio value when compared with Opioid receptor mu 1 agonist in Guinea pig Ileum using DAMGO as radioligand; format: functional, tissue-based; outline: as §3
[26] = target: Kappa-type opioid receptor (Cavia porcellus) (UniProt P41144); assay: Ke value was obtained from IC50 ratio values when compared with Opioid receptor kappa 1 agonist in Guinea pig Ileum using EK as radioligand; format: functional, tissue-based; outline: as §3
[27] = Selectivity ratio between morphine and ethylketazocine potencies in GPI and MVD preparations; outline: as §3
[28] = target: T4, Mu-type opioid receptor; assay: Opioid receptor mu 1 antagonistic activity in guinea pig ileum; format: functional, tissue-based; outline: as §3
[29] = target: Delta-type opioid receptor (Mus musculus) (UniProt P32300); assay: Ke value is obtained from IC50 ratio values when compared with delta opioid agonists in MVD preparations using DADLE as radioligand; format: functional; outline: as §3
[30] = Selectivity ratio between DADLE and ethylketazocine potencies in GPI and MVD preparations; outline: as §3
[31] = target: T3, Kappa-type opioid receptor; assay: Binding affinity against Opioid receptor kappa 1 in Guinea pig brain membranes; format: cell membranes, Membrane; outline: as §2

Chain of Delta-type opioid receptor (Mus musculus) (P32300 whole entry): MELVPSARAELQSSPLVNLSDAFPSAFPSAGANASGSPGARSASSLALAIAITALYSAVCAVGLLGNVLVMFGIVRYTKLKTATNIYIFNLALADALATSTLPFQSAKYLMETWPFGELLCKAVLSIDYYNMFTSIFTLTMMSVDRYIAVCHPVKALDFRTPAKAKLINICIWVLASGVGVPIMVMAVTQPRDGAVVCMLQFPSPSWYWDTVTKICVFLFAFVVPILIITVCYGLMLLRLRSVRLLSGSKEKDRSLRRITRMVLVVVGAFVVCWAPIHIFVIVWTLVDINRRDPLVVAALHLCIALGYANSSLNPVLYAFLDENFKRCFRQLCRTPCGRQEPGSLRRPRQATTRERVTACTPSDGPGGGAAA
Chain of Mu-type opioid receptor (Cavia porcellus) (P97266 whole entry): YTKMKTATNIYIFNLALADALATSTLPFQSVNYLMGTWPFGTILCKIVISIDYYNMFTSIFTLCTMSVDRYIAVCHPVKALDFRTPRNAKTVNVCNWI
T4 sequence (P97266 whole entry): as above
Chain of Delta-type opioid receptor (Homo sapiens) (P41143 whole entry): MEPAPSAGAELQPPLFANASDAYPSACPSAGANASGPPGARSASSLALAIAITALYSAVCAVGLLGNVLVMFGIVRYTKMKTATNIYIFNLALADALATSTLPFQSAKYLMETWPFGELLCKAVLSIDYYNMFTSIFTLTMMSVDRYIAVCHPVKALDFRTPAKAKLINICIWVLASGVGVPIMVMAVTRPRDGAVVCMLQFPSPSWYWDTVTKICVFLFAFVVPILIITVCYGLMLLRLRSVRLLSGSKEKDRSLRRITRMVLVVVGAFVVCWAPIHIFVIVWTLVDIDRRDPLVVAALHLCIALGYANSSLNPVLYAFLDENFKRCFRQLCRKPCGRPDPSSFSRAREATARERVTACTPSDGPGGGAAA
Chain of Kappa-type opioid receptor (Cavia porcellus) (P41144 whole entry): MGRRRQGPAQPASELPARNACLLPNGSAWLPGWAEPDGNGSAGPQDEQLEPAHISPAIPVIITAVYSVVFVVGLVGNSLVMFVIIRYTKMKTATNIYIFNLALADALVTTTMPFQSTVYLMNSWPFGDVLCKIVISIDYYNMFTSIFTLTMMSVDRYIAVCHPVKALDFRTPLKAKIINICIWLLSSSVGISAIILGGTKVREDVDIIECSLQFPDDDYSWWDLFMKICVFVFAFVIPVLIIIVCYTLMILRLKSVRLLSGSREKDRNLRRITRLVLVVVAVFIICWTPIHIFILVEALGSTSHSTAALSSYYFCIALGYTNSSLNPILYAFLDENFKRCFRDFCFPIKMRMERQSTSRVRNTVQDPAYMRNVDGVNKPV
T2 sequence (P35372 whole entry, looked up): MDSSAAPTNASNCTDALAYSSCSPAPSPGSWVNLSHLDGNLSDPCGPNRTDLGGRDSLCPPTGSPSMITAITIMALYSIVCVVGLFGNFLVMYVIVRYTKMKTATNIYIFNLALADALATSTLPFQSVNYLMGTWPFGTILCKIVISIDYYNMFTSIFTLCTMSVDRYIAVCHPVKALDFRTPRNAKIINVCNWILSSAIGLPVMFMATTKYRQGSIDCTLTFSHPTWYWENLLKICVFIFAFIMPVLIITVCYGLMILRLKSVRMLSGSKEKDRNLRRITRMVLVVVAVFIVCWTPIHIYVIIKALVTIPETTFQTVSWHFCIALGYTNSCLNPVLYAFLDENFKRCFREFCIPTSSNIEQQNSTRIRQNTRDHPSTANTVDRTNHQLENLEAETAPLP
T2 sequence (P41145 whole entry, looked up): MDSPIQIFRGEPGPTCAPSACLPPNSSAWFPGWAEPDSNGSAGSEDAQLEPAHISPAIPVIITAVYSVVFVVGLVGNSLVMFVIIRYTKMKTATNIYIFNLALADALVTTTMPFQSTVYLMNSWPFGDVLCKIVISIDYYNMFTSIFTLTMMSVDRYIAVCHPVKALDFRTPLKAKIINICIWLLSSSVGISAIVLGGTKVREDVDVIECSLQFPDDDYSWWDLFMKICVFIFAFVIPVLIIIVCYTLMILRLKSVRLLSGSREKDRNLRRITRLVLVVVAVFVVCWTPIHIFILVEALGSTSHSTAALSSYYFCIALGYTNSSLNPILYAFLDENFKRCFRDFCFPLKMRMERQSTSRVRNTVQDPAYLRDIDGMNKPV
T1 sequence (P35372 whole entry, looked up): as the sequence (P35372 whole entry, looked up) above
T1 sequence (P41143 whole entry, looked up): as the sequence (P41143 whole entry) above
Chain of Kappa-type opioid receptor (Homo sapiens) (P41145 whole entry): as the sequence (P41145 whole entry, looked up) above
T3 sequence (P41144 whole entry): as the sequence (P41144 whole entry) above

SMILES: NC1=NC([C@]2(N)CC[C@@]3(O)[C@H]4Cc5ccc(O)c6c5C3(CCN4CC3CC3)[C@H]2O6)=N[C@]12CC[C@@]1(O)[C@H]3Cc4ccc(O)c5c4C1(CCN3CC1CC1)[C@H]2O5
- ED50 ratio [1]: 4
- Ke ratio [2]: 187
- Ke [3]: 12 nM
- Ke [4]: 57 nM
- Ke ratio [5]: 943
- Ke ratio [6]: 814
- Ke ratio [7]: 171
- IC50 ratio [8]: 2.8
- Ke [9]: 0.07 nM
- Ke ratio [10]: 67
- ED50 [11]: 25.6 µmol/kg
- Ke ratio [12]: 40
- Ke ratio [13]: 184
- IC50 ratio [14]: 9.1
- IC50 ratio [15]: 65
- Ki [16]: 88 nM
- ED50 ratio [17]: 0.66
- ED50 ratio [18]: 0.72
- Ke ratio [19]: 90
- ED50 [20]: 16 nM mouse-1
- ED50 [21]: 68.7 µmol/kg
- Ke [22]: 66 nM
- Ke [23]: 4.7 nM
- Ki [24]: 0.98 nM

SMILES: N[C@@]1(C(=O)O)CC[C@@]2(O)[C@H]3Cc4ccc(O)c5c4C2(CCN3CC2CC2)[C@H]1O5
- Ke [25]: 27 nM
- IC50 ratio [8]: 1.1
- IC50 ratio [14]: 1.9
- IC50 ratio [15]: 4.8
- Ke [26]: 10 nM

SMILES: CC(=O)NC1=NC([C@]2(NC(C)=O)CC[C@@]3(O)[C@H]4Cc5ccc(O)c6c5C3(CCN4CC3CC3)[C@H]2O6)=N[C@]12CC[C@@]1(O)[C@H]3Cc4ccc(O)c5c4C1(CCN3CC1CC1)[C@H]2O5
- Ke [25]: 1.9 nM
- Ke ratio [27]: 23
- IC50 ratio [8]: 1.4
- IC50 ratio [14]: 3.3
- IC50 ratio [15]: 11.7
- Ke [26]: 44 nM

SMILES: N=C(N)[C@]1(N)CC[C@@]2(O)[C@H]3Cc4ccc(O)c5c4[C@@]2(CCN3CC2CC2)[C@H]1O5
- IC50 [28]: 18 nM

SMILES: N#C[C@@]1(N)CC[C@@]2(O)[C@H]3Cc4ccc(O)c5c4C2(CCN3CC2CC2)[C@H]1O5
- Ke [25]: 1.3 nM
- Ke ratio [27]: 4.7
- IC50 ratio [8]: 2.5
- Ke [29]: 67 nM
- IC50 ratio [14]: 17.5
- IC50 ratio [15]: 79
- Ke [26]: 6 nM
- Ke ratio [30]: 52

SMILES: N[C@@]1(C2=NC(=O)[C@@]3(CC[C@@]4(O)[C@H]5Cc6ccc(O)c7c6C4(CCN5CC4CC4)[C@H]3O7)N2)CC[C@@]2(O)[C@H]3Cc4ccc(O)c5c4C2(CCN3CC2CC2)[C@H]1O5
- Ke ratio [2]: 151
- Ke [25]: 0.46 nM
- Ki [31]: 5.8 nM
- IC50 ratio [8]: 0.87
- IC50 ratio [14]: 1.1
- IC50 ratio [15]: 11.8
- Ke ratio [19]: 5

SMILES: NC(=O)[C@]1(N)CC[C@@]2(O)[C@H]3Cc4ccc(O)c5c4C2(CCN3CC2CC2)[C@H]1O5
- Ke [25]: 9.8 nM
- IC50 ratio [8]: 0.89
- Ke ratio [12]: 4.5
- IC50 ratio [14]: 3.3
- IC50 ratio [15]: 11.2
- Ke [26]: 44 nM

SMILES: N[C@]1(C(=O)O)CC[C@@]2(O)[C@H]3Cc4ccc(O)c5c4C2(CCN3CC2CC2)[C@H]1O5
- Ke [25]: 0.65 nM
- IC50 ratio [8]: 1.7
- Ke selectivity ratio [12]: 30
- Ke selectivity ratio [13]: 214
- Ke [29]: 139 nM
- IC50 ratio [14]: 6.2
- IC50 ratio [15]: 154
- Ke [26]: 19 nM

SMILES: O=C1NC(=O)[C@@]2(CC[C@@]3(O)[C@H]4Cc5ccc(O)c6c5[C@@]3(CCN4CC3CC3)[C@H]2O6)N1
- IC50 [28]: 71 nM
